Measurements taken from article PMC12239663 (Journal of the American Chemical Society, 2024).
Where two headings read alike, the source gives them in different places.

Tests used:
SgvP [1] = molecular target: T1, SgvP (Streptomyces griseoviridis, UniProt R9USI6); assay type: biochemical; conditions: Fdx/Fdr, Opt13, NADP+, TCEP, no apparent intermediates detected
How it was run: (§1)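 Reactions were run under standard conditions, with a control reaction lacking P450. Peaks containing m/z 496 and m/z 512 were taken as singly- and doubly-oxidized by-products.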

SgvP-RhFRed = assay: Enzymatic reaction with SgvP-RhFRed chimera; assay type: biochemical, Streptomyces griseoviridis; conditions: NADP+, Opt13 for NADPH regeneration; without TCEP; LC-MS
FNS2 = assay: Activity of homolog P450-RhFRed chimera FNS2; assay type: biochemical; conditions: cell lysates, range of conditions
SgvP [2] = molecular target: T1, SgvP; assay: Type I binding spectra, titration of SgvP with 2
[3] = Behavior toward chemical oxidants; assay type: physicochemical
[4] = Stability in aqueous buffer; assay type: physicochemical
SgvP P237T = assay: Enzymatic reaction with SgvP mutant P237T; assay type: biochemical, Streptomyces griseoviridis; conditions: substrate 2; same reaction conditions as wild-type SgvP
[5] = Stability under air at ambient temperature; assay type: physicochemical; conditions: two weeks
NK82 = assay: Activity of homolog P450-RhFRed chimera NK82; assay type: biochemical; conditions: cell lysates, range of conditions
SgvP [6] = molecular target: T1, SgvP; assay: In vitro reconstitution of C–S bond formation, SgvP with CamB/CamA; assay type: biochemical; conditions: CamB/CamA as redox partners, relative to Fdx/Fdr
YY64 = assay: Activity of homolog P450-RhFRed chimera YY64; assay type: biochemical; conditions: cell lysates, range of conditions
SgvP mutants = assay: LC-MS by-product analysis of reactions with SgvP mutants; assay type: biochemical, Streptomyces griseoviridis; conditions: singly- (m/z = 496) and doubly-oxidized (m/z = 512) by-products, substrate 2
How it was run: as §1

SgvP L337F = assay: Enzymatic reaction with SgvP mutant L337F; assay type: biochemical, Streptomyces griseoviridis; conditions: substrate 2; same reaction conditions as wild-type SgvP
How it was run: as §1

[7] = system: SgvP P237T with A238 mutated to threonine; assay: Enzymatic reaction with SgvP double mutant P237T, A238 to threonine; assay type: biochemical, Streptomyces griseoviridis; conditions: substrate 2; P237T activity partially rescued by mutating A238 to threonine

For pre-griseoviridin [compound 2], the “conversion to griseoviridin (1)” value (SgvP [1]) was “nearly full conversion to griseoviridin (1) in approximately three hours”, the “product of incubation with SgvP-RhFRed” value (SgvP-RhFRed) was “yielded only disulfide” and the “activity of homolog chimera with 2” value (FNS2) was “none of the homologs exhibited any activity”. For the same substance, the binding spectrum type (SgvP [2]; SgvP incubated with various concentrations of 2) was “characteristic type I binding spectrum”, the “Kd relative to that of TleB (fold lower)” value (SgvP [2]; SgvP–2 Kd lower than TleB Kd) was 2.5 fold and the “Kd relative to that of PtmO5” value (SgvP [2]; SgvP–2 Kd vs PtmO5 Kd) was “one order of magnitude higher”. The “λmax after shift on binding of 2” value (SgvP [2]; type I binding spectrum, λmax shifted from 421 nm) was 386 nm, the “production of 1 with chemical oxidants” value ([3]; mCPBA or basic H2O2) was “we did not observe the production of 1” and the “outcome of treatment with mCPBA” value ([3]; mCPBA, crude NMR, sulfinic and sulfonic acids of 2 tentatively detected by LC-MS) was “intractable mixture”. The “outcome of treatment with basic H2O2” value ([3]; series of basic hydrogen peroxide conditions) was “ester hydrolysis, S-oxidation, or broad degradation”, the “disulfide formation with TCEP” value ([4]; TCEP added to the reaction mixture as a reductant) was “disulfide formation was effectively prevented” and the “product in absence of SgvP-RhFRed or in buffer and co-solvent alone” value ([4]; aqueous conditions, exposure to oxygen, no TCEP, LC-MS) was “disulfide as the only product”. The “NMR yield of griseoviridin” value (SgvP P237T) was 7%, the “stability: degradation” value [5] was “remarkably stable, with no discernable degradation even after two weeks” and the “activity of homolog chimera with 2” value (NK82) was “none of the homologs exhibited any activity”. The “conversion to griseoviridin (1)” value (SgvP [6]) was “Analogous results”, the “activity of homolog chimera with 2” value (YY64) was “none of the homologs exhibited any activity” and the by-products formed (SgvP mutants) was “several oxidized by-products had formed”. The “activity relative to wild-type enzyme” value (SgvP L337F) was “comparable – if not slightly enhanced – activity to the wild-type enzyme” and the “NMR yield of griseoviridin” value [7] was 25%.
